Experimental data published in ChEMBL document CHEMBL4689842, “EUbOPEN Chemogenomics Library wave 1” (2021).

Key:
[1] = system: U2OS; test: Incucyte cell viability with U2OS; format: toxicity, cell-based; details: human, 10 µM, compound concentration 10 uM; further: filed as whole numbers so only -1 and 0 and 1 occur
[2] = system: U2OS; test: Multiplex assay against U2OS; format: toxicity, cell-based; details: human
Summary of the method: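 Four dyes were applied at seeding to live cells: Hoechst33342, BioTracker Green Microtubule Cytoskeleton Dye, MitoTracker Red and Annexin V Alexa Fluor 680. Imaging after compound addition used a CQ1 microscope at 37°C and 5% CO2. CellPathfinder machine-learning gating then sorted cells into Hoechst high-intensity objects or normal cells, normal cells into healthy, pyknosed or fragmented nuclei, and pyknosed cells into mitotic or apoptotic, with tubulin, mitochondrial-mass and membrane-permeability phenotypes given as per cents of healthy-nucleus cells.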

[3] = 12 h, 1 µM, compound concentration 1 uM, replicate 1
[4] = 12 h, 1 µM, compound concentration 1 uM, replicate 2
[5] = 12 h, 10 µM, compound concentration 10 uM, replicate 1
[6] = 12 h, 10 µM, compound concentration 10 uM, replicate 2
[7] = 24 h, 1 µM, compound concentration 1 uM, replicate 1
[8] = 24 h, 1 µM, compound concentration 1 uM, replicate 2
[9] = 24 h, 10 µM, compound concentration 10 uM, replicate 1
[10] = 24 h, 10 µM, compound concentration 10 uM, replicate 2

Cl.Cl.NC1(c2ccc(-c3nc4ccn5c(=O)[nH]nc5c4cc3-c3ccccc3)cc2)CCC1 was tested, and the “Growth Rate” value ([1]; 0 h, replicate number 1, timepoint 0 hours) was 0, the “Growth Rate” value ([1]; 6 h, replicate number 1, timepoint 6 hours) was 1 and the “Growth Rate” value ([1]; 12 h, replicate number 1, timepoint 12 hours) was 1. For the same molecule, the “Growth Rate” value ([1]; 18 h, replicate number 1, timepoint 18 hours) was 1, the “Growth Rate” value ([1]; 24 h, replicate number 1, timepoint 24 hours) was 1 and the “Population Apoptotic (%)” value [2, 3] was 53%. The “Population Fragmented Nuclei (%)” value [2, 3] was 11%, the “Population Healthy Nuclei (%)” value [2, 3] was 81% and the “Population Hoechst High Intensity Objects (%)” value [2, 3] was 1%. The “Population Membrane Permeable-Phenotype (%)” value [2, 3] was 20%, the “Population Mitochondria Different-Phenotype (%)” value [2, 3] was 13% and the “Population Mitotic Cells (%)” value [2, 3] was 46%. For the same molecule, the “Population Normal (%)” value [2, 3] was 98%, the “Population Pyknosed Nuclei (%)” value [2, 3] was 6% and the “Population Tubulin-Different-Phenotype (%)” value [2, 3] was 14%. The “Total Cell Count” value [2, 3] was 154, the “Population Apoptotic (%)” value [2, 4] was 50% and the “Population Fragmented Nuclei (%)” value [2, 4] was 17%. For the same molecule, the “Population Healthy Nuclei (%)” value [2, 4] was 77%, the “Population Hoechst High Intensity Objects (%)” value [2, 4] was 12% and the “Population Membrane Permeable-Phenotype (%)” value [2, 4] was 10%. The “Population Mitochondria Different-Phenotype (%)” value [2, 4] was 17%, the “Population Mitotic Cells (%)” value [2, 4] was 50% and the “Population Normal (%)” value [2, 4] was 87%. For the same molecule, the “Population Pyknosed Nuclei (%)” value [2, 4] was 4%, the “Population Tubulin-Different-Phenotype (%)” value [2, 4] was 19% and the “Total Cell Count” value [2, 4] was 116. For the same molecule, the “Population Apoptotic (%)” value [2, 5] was 22%, the “Population Fragmented Nuclei (%)” value [2, 5] was 16% and the “Population Healthy Nuclei (%)” value [2, 5] was 40%. The “Population Hoechst High Intensity Objects (%)” value [2, 5] was 9%, the “Population Membrane Permeable-Phenotype (%)” value [2, 5] was 28% and the “Population Mitochondria Different-Phenotype (%)” value [2, 5] was 53%. For the same molecule, the “Population Mitotic Cells (%)” value [2, 5] was 77%, the “Population Normal (%)” value [2, 5] was 90% and the “Population Pyknosed Nuclei (%)” value [2, 5] was 42%. For the same molecule, the “Population Tubulin-Different-Phenotype (%)” value [2, 5] was 70%, the “Total Cell Count” value [2, 5] was 190 and the “Population Apoptotic (%)” value [2, 6] was 11%. The “Population Fragmented Nuclei (%)” value [2, 6] was 26%, the “Population Healthy Nuclei (%)” value [2, 6] was 42% and the “Population Hoechst High Intensity Objects (%)” value [2, 6] was 16%. For the same molecule, the “Population Membrane Permeable-Phenotype (%)” value [2, 6] was 16%, the “Population Mitochondria Different-Phenotype (%)” value [2, 6] was 51% and the “Population Mitotic Cells (%)” value [2, 6] was 88%. For the same molecule, the “Population Normal (%)” value [2, 6] was 83%, the “Population Pyknosed Nuclei (%)” value [2, 6] was 31% and the “Population Tubulin-Different-Phenotype (%)” value [2, 6] was 66%. The “Total Cell Count” value [2, 6] was 160, the “Population Apoptotic (%)” value [2, 7] was 50% and the “Population Fragmented Nuclei (%)” value [2, 7] was 9%. For the same molecule, the “Population Healthy Nuclei (%)” value [2, 7] was 85%, the “Population Hoechst High Intensity Objects (%)” value [2, 7] was 1% and the “Population Membrane Permeable-Phenotype (%)” value [2, 7] was 14%. For the same molecule, the “Population Mitochondria Different-Phenotype (%)” value [2, 7] was 11%, the “Population Mitotic Cells (%)” value [2, 7] was 50% and the “Population Normal (%)” value [2, 7] was 98%. For the same molecule, the “Population Pyknosed Nuclei (%)” value [2, 7] was 5%, the “Population Tubulin-Different-Phenotype (%)” value [2, 7] was 17% and the “Total Cell Count” value [2, 7] was 140. The “Population Apoptotic (%)” value [2, 8] was 16%, the “Population Fragmented Nuclei (%)” value [2, 8] was 14% and the “Population Healthy Nuclei (%)” value [2, 8] was 81%. The “Population Hoechst High Intensity Objects (%)” value [2, 8] was 8%, the “Population Membrane Permeable-Phenotype (%)” value [2, 8] was 10% and the “Population Mitochondria Different-Phenotype (%)” value [2, 8] was 21%. The “Population Mitotic Cells (%)” value [2, 8] was 83%, the “Population Normal (%)” value [2, 8] was 91% and the “Population Pyknosed Nuclei (%)” value [2, 8] was 3%. The “Population Tubulin-Different-Phenotype (%)” value [2, 8] was 19%, the “Total Cell Count” value [2, 8] was 103 and the “Population Apoptotic (%)” value [2, 9] was 36%. For the same molecule, the “Population Fragmented Nuclei (%)” value [2, 9] was 8%, the “Population Healthy Nuclei (%)” value [2, 9] was 27% and the “Population Hoechst High Intensity Objects (%)” value [2, 9] was 19%. For the same molecule, the “Population Membrane Permeable-Phenotype (%)” value [2, 9] was 19%, the “Population Mitochondria Different-Phenotype (%)” value [2, 9] was 68% and the “Population Mitotic Cells (%)” value [2, 9] was 64%. The “Population Normal (%)” value [2, 9] was 80%, the “Population Pyknosed Nuclei (%)” value [2, 9] was 64% and the “Population Tubulin-Different-Phenotype (%)” value [2, 9] was 55%. For the same molecule, the “Total Cell Count” value [2, 9] was 268, the “Population Apoptotic (%)” value [2, 10] was 29% and the “Population Fragmented Nuclei (%)” value [2, 10] was 18%. For the same molecule, the “Population Healthy Nuclei (%)” value [2, 10] was 23%, the “Population Hoechst High Intensity Objects (%)” value [2, 10] was 21% and the “Population Membrane Permeable-Phenotype (%)” value [2, 10] was 11%. The “Population Mitochondria Different-Phenotype (%)” value [2, 10] was 57%, the “Population Mitotic Cells (%)” value [2, 10] was 70% and the “Population Normal (%)” value [2, 10] was 78%. For the same molecule, the “Population Pyknosed Nuclei (%)” value [2, 10] was 58%, the “Population Tubulin-Different-Phenotype (%)” value [2, 10] was 48% and the “Total Cell Count” value [2, 10] was 181.
